Tests used:
chip-bound C-peptide = target: T1, chip-bound C-peptide (Homo sapiens, UniProt P01308); assay: SPR binding of C-peptide in solution to chip-bound C-peptide
T1 sequence (P01308 57-87 limits assumed): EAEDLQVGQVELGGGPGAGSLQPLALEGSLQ
Summary of the method: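 Peptide was immobilised on the sensor chip by surface thiol coupling via the C-terminus (up to 5000 RU) or amine coupling via the N-terminus (up to 1000 RU). The same peptide was run as analyte at 20 µl/min, diluted from a 600 µM stock in H2O/HCl pH 5. Running buffers spanned pH 3–7 (citrate, bis-Tris or Tris/HCl, 10 mM) with 100 mM NaCl and 0.005% SP20.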

[1] = target: insulin-insulin interactions (chip-bound insulin) (Homo sapiens, UniProt P01308); assay type: binding; details: peptide mixed with insulin analyte
Sequence of insulin-insulin interactions (chip-bound insulin) (P01308 25-54 limits assumed): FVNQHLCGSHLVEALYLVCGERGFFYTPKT
Sequence of insulin-insulin interactions (chip-bound insulin) (P01308 90-110 limits assumed): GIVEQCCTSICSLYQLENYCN
Summary of the method: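 Biacore SPR with insulin immobilized either C-terminally (surface thiol coupling, up to 5000 RU) or N-terminally (amine coupling, up to 1000 RU). Test peptide was premixed with insulin analyte at 1, 5, 10 and 20 µM and flowed at 20 µl/min. Running buffer was 10 mM Na citrate pH 5 with 100 mM NaCl and 0.005% SP20. Curves are averages of three runs after blank subtraction.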

insulin hexamer = insulin hexamer (Homo sapiens, UniProt P01308); assay: ESI-MS analysis of insulin oligomer states in insulin/C-peptide mixtures
Sequence of insulin hexamer (P01308 25-54 limits assumed): as the sequence (P01308 25-54 limits assumed) above

## C-peptide
chip-bound C-peptide
  binding of C-peptide in solution to chip-bound C-peptide: no evidence for such binding
[1]
  effect on rate of dissociation in insulin-insulin SPR: slightly reduce the rate of dissociation
Insulin hexamer; at low peptide concentrations
  effects on insulin in ESI-MS compared with scrambled C-peptide: slightly more effects on insulin than scrambled C-peptide
Insulin hexamer; nano-ESI-MS, pH 5, insulin 30 µM and C-peptide 30 µM (1:1)
  insulin hexamer signals in ESI mass spectra: markedly decreased from their level in insulin solutions to an absence in insulin-C-peptide mixtures

Source: PMC2773842 (Cellular and Molecular Life Sciences: CMLS, 2006)
